Legend:
[1] = target: T1, Melatonin receptor type 1A (Homo sapiens, UniProt P48039); assay: Intrinsic activity at human MT1 receptor expressed in NIH3T3 cells assessed as stimulation of [35S]GTPgammaS binding relative to MLT; format: functional, cell-based
[2] = target: T1, Melatonin receptor type 1A; assay: Displacement of 2-[125I]iodomelatonin from human MT1 receptor expressed in NIH3T3 cells; format: cell-based
[3] = target: T2, Melatonin receptor type 1B (Homo sapiens) (UniProt P49286); assay: Intrinsic activity at human MT2 receptor expressed in NIH3T3 cells assessed as stimulation of [35S]GTP-gamma-S binding relative to MLT; format: functional, cell-based
T2 sequence (whole entry): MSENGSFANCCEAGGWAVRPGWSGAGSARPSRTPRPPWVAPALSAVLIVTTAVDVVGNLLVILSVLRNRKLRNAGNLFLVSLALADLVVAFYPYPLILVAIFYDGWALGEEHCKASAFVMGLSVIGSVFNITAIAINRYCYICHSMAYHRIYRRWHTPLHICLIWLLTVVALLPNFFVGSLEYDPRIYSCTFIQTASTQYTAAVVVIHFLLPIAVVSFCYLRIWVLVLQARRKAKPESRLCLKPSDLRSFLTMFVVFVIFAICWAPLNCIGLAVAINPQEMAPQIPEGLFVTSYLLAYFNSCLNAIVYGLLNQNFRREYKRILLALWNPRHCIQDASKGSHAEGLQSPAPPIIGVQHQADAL

[4] = target: T3, Melatonin receptor type 1B (Homo sapiens, UniProt P49286); assay: Displacement of 2-[125I]iodomelatonin from human MT2 receptor expressed in NIH3T3 cells; format: cell-based
T3 sequence (P49286 whole entry): T2 sequence (whole entry)

[5] = target: Melatonin receptor (Homo sapiens) (UniProt P48039+P49286); assay: Selectivity for human MT2 receptor over MT1 receptor; format: protein assay
Sequence of Melatonin receptor (Homo sapiens) (P48039 whole entry, looked up, one chain of several): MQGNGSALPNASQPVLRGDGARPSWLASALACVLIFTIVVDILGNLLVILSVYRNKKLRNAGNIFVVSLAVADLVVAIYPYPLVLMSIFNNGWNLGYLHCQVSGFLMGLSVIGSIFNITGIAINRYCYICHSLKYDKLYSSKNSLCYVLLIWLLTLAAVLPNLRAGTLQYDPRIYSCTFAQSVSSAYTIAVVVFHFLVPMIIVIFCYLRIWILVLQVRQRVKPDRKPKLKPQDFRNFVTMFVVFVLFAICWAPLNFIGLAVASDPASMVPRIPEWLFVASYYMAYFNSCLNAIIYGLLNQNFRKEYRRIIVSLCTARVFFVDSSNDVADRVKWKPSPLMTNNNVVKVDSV
Summary of the method: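 Incubation was 90 min at 37 °C in 50 mM Tris/HCl, pH 7.4, with nonspecific binding defined by 10 µM MLT. Ki came from IC50 via Cheng-Prusoff, mean of at least three runs in duplicate. The ratio compares MT1 and MT2 Ki.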

[6] = target: T2, Melatonin receptor type 1B (Homo sapiens); assay: (§1) Activity at human MT2 receptor expressed in NIH3T3 cells assessed as inhibition of MLT-stimulated [35S]GTPgammaS binding; format: functional, cell-based
Summary of the method: (§2)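 Antagonism was measured in [35S]GTPγS binding on human MT2 NIH3T3 membranes (30 min, 30 °C; GDP 50 µM, NaCl 100 mM, MgCl2 3 mM). MLT concentration-response curves were run alone and with antagonist at 1, 10, 100 and 1000 nM.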

[7] = target: T3, Melatonin receptor type 1B; assay: as §1; format: functional, cell-based; details: read-out: pA2 (converted); summary of the method: as §2
[8] = target: T1, Melatonin receptor type 1A; assay: Activity at human MT1 receptor expressed in NIH3T3 cells assessed as inhibition of MLT-stimulated [35S]GTP-gamma-S binding; format: functional, cell-based; details: filed as partial agonist

T1 sequence (P48039 whole entry): as the sequence (P48039 whole entry, looked up, one chain of several) above

Row | SMILES | Intrinsic activity [1] | Ki [2] [nM] | Intrinsic activity [3] | Ki [4] [nM] | Selectivity ratio [5] | Activity ([6]; filed as antagonist) | Kb [7] [nM] | Activity ([6]; filed as partial agonist) | Activity [8]
1 | COc1cccc(/C(=C/CNC(=O)C2CCC2)c2ccccc2)c1 | 0.29 | 93.3 | 0.13 | 0.525 | 178 | Antagonist | 0.389 |  | 
2 | COc1cccc(C(=CCNC(C)=O)c2cccc(OC)c2)c1 | 0.2 | 58.9 | 0.34 | 0.275 | 214 |  |  | Partial agonist | Partial agonist
3 | CCC(=O)NCCC(c1ccccc1)c1cccc(OC)c1 (racemic) | 0.31 | 363 | 0.28 | 5.01 |  |  |  |  | 
4 | CC(=O)NCCC(c1ccccc1)c1ccccc1 | -0.19 | 4170 | -0.23 | 141 |  |  |  |  | 
5 | CC(=O)NCC(Cc1ccccc1)c1ccccc1 (configuration not stated) | -0.3 | 708 | -0.43 | 417 |  |  |  |  | 
6 | COc1cccc(C(CNC(C)=O)Cc2ccccc2)c1 (configuration not stated) | -0.23 | 692 | -0.18 | 204 |  |  |  |  | 
7 | CCC(=O)NCC(Cc1ccccc1)c1cccc(OC)c1 (configuration not stated) | -0.13 | 525 | -0.25 | 191 |  |  |  |  | 
8 | O=C(NCC=C(c1ccccc1)c1ccccc1)C1CCC1 | -0.18 | 912 | -0.2 | 13.2 |  |  |  |  | 
9 | COc1ccc(Cc2ccccc2)c(CCNC(C)=O)c1 | 0.24 | 69.2 | 0.06 | 6.03 |  |  |  |  | 
10 | CC(=O)NCC=C(c1ccccc1)c1ccccc1 | -0.03 | 513 | 0.19 | 11.5 |  |  |  |  | 

Continued by falling Ki [2], values first:

Row | Intrinsic activity [1] | Ki [2] [nM] | Intrinsic activity [3] | Ki [4] [nM] | Selectivity ratio [5] | Activity ([6]; filed as antagonist) | Kb [7] [nM] | Activity ([6]; filed as partial agonist) | Activity [8] | SMILES
11 | -0.23 | 3630 | -0.15 | 525 |  |  |  |  |  | CC(=O)NC/C(=C/c1ccccc1)c1ccccc1
12 | 0.24 | 2190 | 0.04 | 5.37 | 407 |  |  |  |  | COc1cccc(C(CCNC(C)=O)c2ccccc2)c1 (racemic)
13 | 0.11 | 1200 | 0.18 | 148 |  |  |  |  |  | CC(=O)NC/C(=C\c1ccccc1)c1ccccc1
14 | 0.21 | 550 | 0.27 | 2.63 | 209 |  |  |  |  | CCCC(=O)NCCC(c1ccccc1)c1cccc(OC)c1 (racemic)
15 | 0.24 | 389 | 0.48 | 661 |  |  |  |  |  | CCC(=O)NCCc1cccc(Cc2ccccc2)c1
16 | -0.04 | 257 | -0.02 | 1.55 |  |  |  |  |  | COc1cccc(/C(=C\CNC(=O)C2CCC2)c2ccccc2)c1
17 | 0.45 | 229 | 0.3 | 2.51 |  |  |  |  |  | COc1cccc(/C(=C\CNC(C)=O)c2ccccc2)c1
18 | 0.54 | 2.69 | 0.38 | 0.219 |  |  |  | Partial agonist | Partial agonist | COc1cccc(/C(=C/CNC(C)=O)c2ccccc2)c1
